Source: ChEMBL document CHEMBL4619801, “Discovery of Phthalazinone Derivatives as Novel Hepatitis B Virus Capsid Inhibitors” (J Med Chem, 2020)
Activity calls are given as the source filed them. The rule behind the calls is not given here.

Legend:
[1] = Cytotoxicity in human HepG2.2.15 cells assessed as reduction in cell viability incubated for 8 days by MTT assay; assay type: cell-based, HepG2 2.2.15
Summary of the method: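 This was run in the same 8-day HepG2.2.15 cultures. After the medium was removed, MTT was added (final 2.5 mg/mL) for 1 h at 37 °C. Cells were lysed in 10% SDS/50% DMF, pH 7.2, and OD was read at 570 nm to give % cell death. CC50 was averaged with SD from at least two independent determinations.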

Hepatitis B virus [2] = assay: Antiviral activity against HBV infected in human HepG2.2.15 cells assessed as reduction in cytoplasmic HBV-DNA replication incubated for 8 days by real-time PCR analysis; assay type: functional, organism-based
Hepatitis B virus [3] = assay: Antiviral activity against HBV infected in human HepG2.2.15 cells assessed as reduction in cytoplasmic HBV-DNA replication at cytotoxic CC50 level incubated for 8 days by real-time PCR analysis; assay type: functional, organism-based; details: HepG2 2.2.15
[4] = Drug level in CD1 mouse liver at 20 mg/kg, po dosed as single administration measured after 24 hrs; assay type: ADME, organism-based; details: in vivo
Summary of the method: (§1)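 ICR (CD-1) mice were dosed orally at 20 mg/kg. At set times (1, 3, 8 and 24 h), blood was taken from the heart and portal vein under isoflurane anesthesia and spun to plasma. Livers were removed after portal vein perfusion, rinsed in saline, weighed and homogenized in saline (5 mL/g). Samples were analysed by UPLC–MS/MS in positive electrospray mode.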

Hepatitis B virus [5] = assay: Antiviral activity against HBV infected in human HepG2.2.15 cells assessed as reduction in relaxed circular form of viral DNA at 0.06 to 1 uM incubated for 8 days by Southern blotting analysis; assay type: functional, organism-based; details: HepG2 2.2.15
Summary of the method: (§2)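 HepG2.2.15 cells grown in 12-well plates were treated at the indicated concentrations for 8 days. HBV DNA was extracted from intracellular capsids and detected by Southern blot hybridization with a DIG-labeled HBV genomic fragment probe. Relaxed circular (rc) and single-stranded (ss) replication intermediates were read from the blot.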

[6] = Drug level in CD1 mouse liver at 20 mg/kg, po dosed as single administration measured after 1 to 8 hrs; assay type: ADME, organism-based; details: in vivo; summary of the method: as §1
Hepatitis B virus [7] = assay: Antiviral activity against HBV infected in human HepG2.2.15 cells assessed as reduction in single-stranded form of viral DNA at 0.06 to 1 uM incubated for 8 days by Southern blotting analysis; assay type: functional, organism-based; details: HepG2 2.2.15; summary of the method: as §2
mouse (Mus musculus) [8] = assay: AUC (0 to infinity) in mouse at 20 mg/kg, po dosed as single administration; details: in vivo
mouse (Mus musculus) [9] = assay: AUC (0 to infinity) in mouse at 2 mg/kg, iv dosed as single administration; details: in vivo
mouse (Mus musculus) [10] = assay: Tmax in mouse at 2 mg/kg, iv dosed as single administration; details: in vivo
mouse (Mus musculus) [11] = assay: Observed volume of distribution at steady state in mouse at 2 mg/kg, iv dosed as single administration; details: in vivo, read-out: Vdss
Hepatitis B virus [12] = assay: Antiviral activity against HBV infected in human HepG2.2.15 cells assessed as reduction in capsid associated DNAs at 5 uM by agarose gel electrophoresis method; assay type: functional, organism-based; details: HepG2 2.2.15
Summary of the method: (§3)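 HepG2.2.15 cells treated at indicated concentrations for 8 days. Intracellular capsids resolved on 1.8% native agarose gel; capsid mobility compared with untreated cells, and capsid-associated HBV DNA detected in situ.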

Hepatitis B virus [13] = assay: Antiviral activity against HBV infected in human HepG2.2.15 cells assessed as reduction in capsid associated DNAs at 1 uM by agarose gel electrophoresis method; assay type: functional, organism-based; details: HepG2 2.2.15; summary of the method: as §3
mouse (Mus musculus) [14] = assay: Observed clearance in mouse at 2 mg/kg, iv dosed as single administration; details: in vivo
mouse (Mus musculus) [15] = assay: Half life in mouse at 2 mg/kg, iv dosed as single administration; details: in vivo
Hepatitis B virus [16] = assay: Antiviral activity against HBV in AAV8-HBV-transduced Balb/c mouse assessed as reduction in HBV DNA level in plasma at 150 mg/kg, po BID for 4 weeks relative to control; assay type: functional
Summary of the method: (§4)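 Male Balb/c mice (6−8 weeks, SPF) given one iv tail-vein injection of recombinant AAV carrying HBV 1.1 genome (10¹¹ viral genome equivalents); after 5 weeks, stably viremic mice dosed orally for 4 weeks. […] Weekly blood sampling; plasma HBV DNA by real-time PCR; Dunnett's test versus vehicle.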

[17] = Drug level in CD1 mouse liver at 20 mg/kg, po dosed as single administration measured after 8 hrs; assay type: ADME, organism-based; details: read-out: Drug uptake; summary of the method: as §1
Hepatitis B virus [18] = assay: Antiviral activity against HBV in AAV8-HBV-transduced Balb/c mouse assessed as reduction in HBV DNA level in plasma at 50 to 150 mg/kg, po BID for 4 weeks; assay type: functional, organism-based; summary of the method: as §4
[19] = Ratio of drug level in liver to plasma of CD1 mouse at 20 mg/kg, po dosed as single administration measured after 8 hrs; assay type: ADME, organism-based; summary of the method: as §1
Hepatitis B virus [20] = assay: Antiviral activity against HBV infected in human HepG2.2.15 cells assessed as reduction in capsid associated DNAs at 0.13 to 1 uM by agarose gel electrophoresis method; assay type: functional, organism-based; details: HepG2 2.2.15; summary of the method: as §3
Hepatitis B virus [21] = assay: Antiviral activity against HBV in AAV8-HBV-transduced Balb/c mouse assessed as reduction in HBV DNA level in plasma at 100 mg/kg, po BID for 4 weeks relative to control; assay type: functional, organism-based; summary of the method: as §4
Hepatitis B virus [22] = assay: Antiviral activity against HBV infected in human HepG2.2.15 cells assessed as increase in faster-migrating capsids levels at 0.13 to 1 uM by agarose gel electrophoresis method; assay type: functional, organism-based; details: HepG2 2.2.15; summary of the method: as §3
Hepatitis B virus [23] = assay: Antiviral activity against HBV infected in human HepG2.2.15 cells assessed as reduction in capsid formation; assay type: functional, organism-based; details: HepG2 2.2.15
Hepatitis B virus [24] = assay: Antiviral activity against HBV infected in human HepG2.2.15 cells assessed as reduction in capsid associated DNAs at 0.1 uM by agarose gel electrophoresis method; assay type: functional, organism-based; details: HepG2 2.2.15; summary of the method: as §3

Row | SMILES | CC50 at 192 h [1] [nM] | IC50 (Hepatitis B virus [2]; HepG2 2.2.15, 192 h) [nM] | IC90 (Hepatitis B virus [2]; HepG2 2.2.15, 192 h) [nM] | further results
1 | N#Cc1ccc(Cn2nc(-c3cc(Cl)c(NC[C@@H](O)CO)nc3F)c3ccccc3c2=O)cc1 | > 100000 | 8 | 240 | 
2 | COC(=O)c1cc(-c2ccc(F)nc2F)nn(Cc2ccc(Cl)cc2)c1=O | > 100000 |  |  | Activity (Hepatitis B virus [3]): inactive
3 | CC(=O)Nc1ccc(-c2nn(Cc3ccc(C#N)cc3)c(=O)c3ccccc23)c(F)n1 | > 100000 |  |  | IC90 (Hepatitis B virus [2]; HepG2 2.2.15): inactive; Activity (Hepatitis B virus [3]): inactive
4 | COc1cc(-c2ccc(F)nc2F)nn(Cc2ccc(Cl)cc2)c1=O | 92200 |  |  | Activity (Hepatitis B virus [3]): inactive
5 | Cc1c(-c2ccc(F)nc2F)nn(Cc2ccc(Cl)cc2)c(=O)c1C | 52900 | 1220 |  | 
6 | N#Cc1ccc(Cn2nc(-c3cc(Cl)c(NC[C@H](O)CO)nc3F)c3ccccc3c2=O)cc1 | > 100000 | 22 | 1010 | 
7 | CN(C)c1ccc(-c2nn(Cc3ccc(C#N)cc3)c(=O)c3ccccc23)c(F)n1 | 79200 | 530 | > 10000 | 
8 | O=C(O)c1cc(-c2ccc(F)nc2F)nn(Cc2ccc(Cl)cc2)c1=O | > 100000 |  |  | Activity (Hepatitis B virus [3]): inactive
9 | COC(=O)CCNc1nc(F)c(-c2nn(Cc3ccc(C#N)cc3)c(=O)c3ccccc23)cc1Cl | > 100000 | 210 | 1140 | 
10 | O=c1c2ccccc2c(-c2ccc(F)nc2F)nn1Cc1ccc(Cl)cc1 | 36700 | 300 |  | 
11 | O=c1c(C2CC2)cc(-c2ccc(F)nc2F)nn1Cc1ccc(Cl)cc1 | 39800 | 35100 |  | 
12 | COCCNc1ccc(-c2nn(Cc3ccc(C#N)cc3)c(=O)c3ccccc23)c(F)n1 | > 100000 | 430 | > 10000 | 
13 | CCOc1ccc(-c2nn(Cc3ccc(C#N)cc3)c(=O)c3ccccc23)c(F)n1 | > 100000 | 2110 | > 10000 | 
14 | O=c1c(CO)cc(-c2ccc(F)nc2F)nn1Cc1ccc(Cl)cc1 | > 100000 | 170 |  | 
15 | N#Cc1ccc(Cn2nc(-c3ccc(F)nc3F)c3ccccc3c2=O)cc1 | > 100000 | 120 |  | Drug uptake [4]: Not Active; Activity (Hepatitis B virus [5]): Dose-dependent effect; Drug uptake [6]: Active; Activity (Hepatitis B virus [7]): Dose-dependent effect
16 | O=c1c2c(c(-c3ccc(F)nc3F)nn1Cc1ccc(Cl)cc1)CCCC2 | 31000 | 1450 |  | 

Row | SMILES | CC50 at 192 h [1] [nM] | IC50 (Hepatitis B virus [2]; HepG2 2.2.15, 192 h) [nM] | IC90 (Hepatitis B virus [2]; HepG2 2.2.15, 192 h) [nM] | further results
17 | Cc1nc(-c2ccc(F)nc2F)cn(Cc2ccc(Cl)cc2)c1=O | > 100000 |  |  | Activity (Hepatitis B virus [3]): inactive
18 | N#Cc1ccc(Cn2nc(-c3cc(Cl)c(NCCO)nc3F)c3ccccc3c2=O)cc1 | 32100 | 28 | 230 | AUC(0-inf) (mouse (Mus musculus) [8]): 171 ng·h/mL; AUC (mouse (Mus musculus) [9]): 735 ng·h/mL; Tmax (mouse (Mus musculus) [10]): 0.25 h; Vd (mouse (Mus musculus) [11]): 5.44 L/kg
19 | N#Cc1ccc(Cn2nc(-c3ccc(N)nc3F)c3ccccc3c2=O)cc1 | > 100000 | 800 | > 10000 | 
20 | COc1ccccc1/C(Br)=C(/NC(=O)c1ccc([N+](=O)[O-])cc1)C(=O)N1CCCCC1 | > 20000 | 870 |  | Activity (Hepatitis B virus [12]): Active
21 | CNc1ccc(-c2nn(Cc3ccc(C#N)cc3)c(=O)c3ccccc23)c(F)n1 | > 100000 | 540 | > 10000 | 
22 | COC(=O)C1=C(C)NC(c2ncc(F)cc2F)=N[C@H]1c1ccc(F)cc1Cl |  | 42 |  | Activity (Hepatitis B virus [13]): Active
23 | CC(C)c1cc(-c2ccc(F)nc2F)nn(Cc2ccc(Cl)cc2)c1=O | 56700 | 11300 |  | 
24 | Cc1cc(-c2ccc(F)nc2F)cn(Cc2ccc(Cl)cc2)c1=O | 90800 | 5450 |  | 
25 | N#Cc1ccc(Cn2nc(-c3cc(Cl)c(NCCC(=O)O)nc3F)c3ccccc3c2=O)cc1 | > 100000 | 260 | 4020 | 
26 | COCCNc1nc(F)c(-c2nn(Cc3ccc(C#N)cc3)c(=O)c3ccccc23)cc1Cl | > 100000 | 38 | 350 | AUC(0-inf) (mouse (Mus musculus) [8]): 850 ng·h/mL; clearance (mouse (Mus musculus) [14]): 11.1 mL/min/kg; Activity (Hepatitis B virus [5]): Dose-dependent effect; AUC(0-inf) (mouse (Mus musculus) [9]): 3070 ng·h/mL; half-life (mouse (Mus musculus) [15]): 3.09 h; Vd (mouse (Mus musculus) [11]): 3.09 L/kg; Activity (Hepatitis B virus [7]): Dose-dependent effect
27 | Cc1ccc(-c2nn(Cc3ccc(C#N)cc3)c(=O)c3ccccc23)c(F)n1 | > 100000 | 820 | > 10000 | 
28 | Cn1cc(-c2ccc(F)nc2F)nc(Cc2ccc(Cl)cc2)c1=O | > 100000 | 1890 |  | 
29 | N#Cc1ccc(Cn2nc(-c3cc(Cl)c(NCC(O)CO)nc3F)c3ccccc3c2=O)cc1 (configuration not stated) | > 100000 | 14 | 390 | AUC(0-inf) (mouse (Mus musculus) [8]): 49800 ng·h/mL; log(activity) (Hepatitis B virus [16]): 2.67; clearance (mouse (Mus musculus) [14]): 4.1 mL/min/kg; concentration at 8 h [17]: 5950 ng/g; Activity (Hepatitis B virus [5]): Dose-dependent effect; AUC(0-inf) (mouse (Mus musculus) [9]): 8250 ng·h/mL; Activity (Hepatitis B virus [18]): Dose-dependent effect; Kp at 8 h [19]: 4; Activity (Hepatitis B virus [20]): Dose-dependent effect; Activity (Hepatitis B virus [21]): Active; Activity (Hepatitis B virus [22]): Active; half-life (mouse (Mus musculus) [15]): 2.52 h; Vd (mouse (Mus musculus) [11]): 0.766 L/kg; Activity (Hepatitis B virus [7]): Dose-dependent effect
30 | C=C1[C@H](CO)[C@@H](O)C[C@@H]1n1cnc2c(=O)[nH]c(N)nc21 |  |  |  | Activity (Hepatitis B virus [23]): inactive; Activity (Hepatitis B virus [24]): Active
31 | CN(C)CCNc1nc(F)c(-c2nn(Cc3ccc(C#N)cc3)c(=O)c3ccccc23)cc1Cl | 9760 | 260 | 870 | 
